Molecules are shown by their SMILES. pEC50, pKi: −log10 of the molar value. Bounds are passed on as bounds.

Assay [1] has as its target T1, Kappa-type opioid receptor (Homo sapiens, UniProt P41145). Description: Binding affinity for […] [3H]diprenorphine against human Opioid receptor kappa expressed in chinese hamster ovary cells (CHO cells). The assay is classed as cell-based. The method, boiled down:
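Competitive displacement of [3H]diprenorphine binding to membranes from CHO cells stably transfected with human KOR; compounds were first screened at a single concentration.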

The target in assay [2] is T1, Kappa-type opioid receptor. Description: Percent maximal response in enhanced [35S]GTP-gamma-S, binding to human Opioid receptor kappa expressed in CHO cells relative to U50,488H. The assay is classed as functional, cell-based. The procedure, abridged:
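Agonist stimulation of [35S]GTPγS binding to membranes of CHO-hKOR cells; efficacy is maximal response expressed as % of that of U50,488H; means of at least three independent experiments run in duplicate.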
On the technique in general: GTPγS is a poorly hydrolysed GTP analogue; its binding reports G protein activation.

Assay [3] addresses T1, Kappa-type opioid receptor. Kind of assay: Concentration required to enhance [35S]GTP-gamma-S, binding to human Opioid receptor kappa expressed in CHO cells. The assay is classed as functional, cell-based. The method, boiled down:
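[35S]GTPγS binding to membranes of CHO cells stably expressing human KOR; EC50 for agonist-stimulated enhancement of binding; means of at least three independent experiments run in duplicate.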

T1 sequence (P41145 whole entry): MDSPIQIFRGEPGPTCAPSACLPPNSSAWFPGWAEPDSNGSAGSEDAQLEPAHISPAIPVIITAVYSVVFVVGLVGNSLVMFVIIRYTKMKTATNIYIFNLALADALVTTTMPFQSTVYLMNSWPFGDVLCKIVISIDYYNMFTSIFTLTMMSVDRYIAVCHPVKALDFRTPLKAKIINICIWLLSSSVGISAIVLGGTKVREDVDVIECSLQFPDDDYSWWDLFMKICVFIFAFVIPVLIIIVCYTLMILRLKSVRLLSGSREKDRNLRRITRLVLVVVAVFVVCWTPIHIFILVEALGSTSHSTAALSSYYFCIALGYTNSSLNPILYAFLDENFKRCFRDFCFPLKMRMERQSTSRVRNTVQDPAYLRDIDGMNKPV

Consider `CC(=O)O[C@H]1C[C@@H](C(=O)NC2CC2)[C@]2(C)CC[C@H]3C(=O)O[C@H](c4ccoc4)C[C@]3(C)[C@H]2C1=O`, for which the negative logarithm of the Ki (pKi) in assay [1] is under 6.00.
On the same count and under the same terms, as for `CCOC(=O)[C@@H]1C[C@H](OC(C)=O)C(=O)[C@@H]2[C@@]3(C)C[C@@H](c4ccoc4)OC(=O)[C@H]3CC[C@]21C`, the figure is under 6.00.
The same measure, in the same setting: the value for `CCCCOC(=O)[C@@H]1C[C@H](OC(C)=O)C(=O)[C@H]2[C@@]1(C)CC[C@H]1C(=O)O[C@H](c3ccoc3)C[C@]21C` was under 6.00.
With `CC(=O)O[C@H]1C[C@@H](C(=O)NCCC#N)[C@]2(C)CC[C@H]3C(=O)O[C@H](c4ccoc4)C[C@]3(C)[C@H]2C1=O`, the pKi in assay [1] is under 6.00.
Still for that read-out and setting: as for `CCCOC(=O)[C@@H]1C[C@H](OC(C)=O)C(=O)[C@H]2[C@@]1(C)CC[C@H]1C(=O)O[C@H](c3ccoc3)C[C@]21C`, the figure is under 6.00; as for `CC(=O)O[C@H]1C[C@@H](C(=O)OCc2ccccc2)[C@]2(C)CC[C@H]3C(=O)O[C@H](c4ccoc4)C[C@]3(C)[C@H]2C1=O`, under 6.00.
Same read-out and setting: the value for `CC(=O)O[C@H]1C[C@@H](C(=O)N2CCCC2C(=O)OCc2ccccc2)[C@]2(C)CC[C@@H]3C(=O)O[C@H](c4ccoc4)C[C@]3(C)[C@H]2C1=O` (some centres undefined) was under 6.00.
For `CC(=O)O[C@H]1C[C@@H](C(=O)NC2CC2)[C@]2(C)CC[C@@H]3C(=O)O[C@H](c4ccoc4)C[C@]3(C)[C@H]2C1=O`, the Efficacy in assay [2] came to 95%. Further, the pEC50 in assay [3] was 6.08. In assay [1], this molecule had a pKi of 6.32.
For `CC(=O)O[C@H]1C[C@@H](C(=O)NCC(=O)OCc2ccccc2)[C@]2(C)CC[C@H]3C(=O)O[C@H](c4ccoc4)C[C@]3(C)[C@H]2C1=O`, in that order: 105%, 6.64 and 6.33.
As to `COCOC(=O)[C@@H]1C[C@H](OC(C)=O)C(=O)[C@H]2[C@@]1(C)CC[C@H]1C(=O)O[C@H](c3ccoc3)C[C@]21C`, the Efficacy in assay [2] is 105%. The pEC50 in assay [3] was 7.24. The pKi in assay [1] is 7.00.
Turning to `CC(=O)O[C@H]1C[C@@H](C(=O)NC(C)C(=O)OCc2ccccc2)[C@]2(C)CC[C@@H]3C(=O)O[C@H](c4ccoc4)C[C@]3(C)[C@H]2C1=O` (some centres undefined), in assay [1], the pKi is under 6.00.
Same read-out and setting: as for `CC(=O)O[C@H]1C[C@@H](C(=O)NCCc2ccccc2)[C@]2(C)CC[C@H]3C(=O)O[C@H](c4ccoc4)C[C@]3(C)[C@H]2C1=O`, the figure is under 6.00.
The same measure, in the same setting: the value for `CC(=O)O[C@H]1C[C@@H](C(=O)O)[C@]2(C)CC[C@H]3C(=O)O[C@H](c4ccoc4)C[C@]3(C)[C@H]2C1=O` was under 6.00.
Same read-out and setting: as for `CC(=O)O[C@H]1C[C@@H](C(=O)NCCO)[C@]2(C)CC[C@H]3C(=O)O[C@H](c4ccoc4)C[C@]3(C)[C@H]2C1=O`, the figure is under 6.00.
With `CC(=O)O[C@H]1C[C@@H](C(=O)NC(C)C(=O)OCc2ccccc2)[C@]2(C)CC[C@H]3C(=O)O[C@H](c4ccoc4)C[C@]3(C)[C@H]2C1=O` (some centres undefined), in assay [2], the Efficacy was 95%. The pEC50 in assay [3] was 7.33. Further, the pKi in assay [1] is 7.57.
For `C=CCOC(=O)[C@@H]1C[C@H](OC(C)=O)C(=O)[C@H]2[C@@]1(C)CC[C@H]1C(=O)O[C@H](c3ccoc3)C[C@]21C`, in assay [1], the negative logarithm of the Ki (pKi) was under 6.00.
Still for that read-out and setting: the value for `CC(=O)O[C@H]1C[C@@H](C(=O)NN2CCC(C)CC2)[C@]2(C)CC[C@H]3C(=O)O[C@H](c4ccoc4)C[C@]3(C)[C@H]2C1=O` was under 6.00.
The same measure, in the same setting: the value for `CC(=O)O[C@H]1C[C@@H](C(=O)NCC(=O)OCc2ccccc2)[C@]2(C)CC[C@@H]3C(=O)O[C@H](c4ccoc4)C[C@]3(C)[C@H]2C1=O` was under 6.00; that for `CCCCCCCCOC(=O)[C@@H]1C[C@H](OC(C)=O)C(=O)[C@H]2[C@@]1(C)CC[C@H]1C(=O)O[C@H](c3ccoc3)C[C@]21C` was under 6.00.
`COCOC(=O)[C@@H]1C[C@H](OC(C)=O)C(=O)[C@@H]2[C@@]3(C)C[C@@H](c4ccoc4)OC(=O)[C@H]3CC[C@]21C`: the Efficacy in assay [2] was determined as 102%. Moreover, in assay [3], the negative-log EC50 (pEC50) was 6.72. Also, the pKi in assay [1] was 6.96.
For `C#CCCCOC(=O)[C@@H]1C[C@H](OC(C)=O)C(=O)[C@H]2[C@@]1(C)CC[C@H]1C(=O)O[C@H](c3ccoc3)C[C@]21C`, in that order: 104%, 6.65 and 6.70.
With `CC(=O)O[C@H]1C[C@@H](C(=O)O)[C@]2(C)CC[C@@H]3C(=O)O[C@H](c4ccoc4)C[C@]3(C)[C@H]2C1=O`, the Efficacy in assay [2] turned out to be 94%. In assay [3], the pEC50 was 7.13. The molecule also had a pKi in assay [1] of 7.31.
Turning to `CC(=O)O[C@H]1C[C@@H](C(=O)NC(CO)C(=O)OCc2ccccc2)[C@]2(C)CC[C@H]3C(=O)O[C@H](c4ccoc4)C[C@]3(C)[C@H]2C1=O` (some centres undefined), the negative logarithm of the Ki (pKi) in assay [1] is under 6.00.
Still for that read-out and setting: the value for `C#CCCOC(=O)[C@@H]1C[C@H](OC(C)=O)C(=O)[C@H]2[C@@]1(C)CC[C@H]1C(=O)O[C@H](c3ccoc3)C[C@]21C` was under 6.00.
As to `CCOC(=O)[C@@H]1C[C@H](OC(C)=O)C(=O)[C@H]2[C@@]1(C)CC[C@H]1C(=O)O[C@H](c3ccoc3)C[C@]21C`, in assay [2], the Efficacy worked out at 110%. The negative-log EC50 (pEC50) in assay [3] was 7.03. The same molecule showed a pKi in assay [1] of 7.55.
For `C#CCCCOC(=O)[C@@H]1C[C@H](OC(C)=O)C(=O)[C@@H]2[C@@]3(C)C[C@@H](c4ccoc4)OC(=O)[C@H]3CC[C@]21C`, in assay [1], the pKi was under 6.00.
Same read-out and setting: the value for `CCCCCOC(=O)[C@@H]1C[C@H](OC(C)=O)C(=O)[C@H]2[C@@]1(C)CC[C@H]1C(=O)O[C@H](c3ccoc3)C[C@]21C` was under 6.00.
For `CC(=O)O[C@H]1C[C@@H](C(=O)N2CCCC2C(=O)OCc2ccccc2)[C@]2(C)CC[C@H]3C(=O)O[C@H](c4ccoc4)C[C@]3(C)[C@H]2C1=O` (some centres undefined), the Efficacy in assay [2] worked out at 100%. For the same molecule, the pEC50 in assay [3] was 6.46. The negative-log Ki (pKi) in assay [1] was 6.68.
In assay [1], `CC(=O)O[C@H]1C[C@@H](C(=O)NC(Cc2c[nH]cn2)C(=O)OCc2ccccc2)[C@]2(C)CC[C@H]3C(=O)O[C@H](c4ccoc4)C[C@]3(C)[C@H]2C1=O` (some centres undefined) showed a pKi of under 6.00.
Take `CC(=O)O[C@H]1C[C@@H](C(=O)NCc2ccccc2)[C@]2(C)CC[C@H]3C(=O)O[C@H](c4ccoc4)C[C@]3(C)[C@H]2C1=O`: the pKi in assay [1] was under 6.00.
Still for that read-out and setting: the value for `CC(=O)O[C@H]1C[C@@H](C(=O)NN2CCOCC2)[C@]2(C)CC[C@H]3C(=O)O[C@H](c4ccoc4)C[C@]3(C)[C@H]2C1=O` was under 6.00.

A word on the pKi: it is −log10 of the Ki, conventionally taken in molar units. Broadly, the pEC50 is the negative decadic logarithm of the EC50, by convention in mol/L.
